Laboratory results published in ChEMBL document CHEMBL4020823, “Highly Selective, Potent, and Oral mTOR Inhibitor for Treatment of Cancer as Autophagy Inducer” (J Med Chem, 2018).
Calls of active or inactive are those of the source. No cut-off for these calls is given here.

How the values were obtained:
MCF7 [1] = assay: Growth inhibition of human MCF7 cells after 72 hrs by CCK8 assay; assay type: functional, cell-based; settings: MCF7, 72 h
Procedure, shortened: (§1)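 Cells were seeded at 2000–3000 per well and grown 24 h in serum-containing medium. They were then exposed to serially diluted compound for 72 h at 37 °C, 5% CO2. CCK8 reagent was added for 1–4 h and absorbance read at 450 nm. Inhibition = (AC − AS)/(AC − Ab) × 100%. IC50 is the average of at least three independent determinations.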

MCF7 [2] = assay: Cell cycle arrest in human MCF7 cells assessed as decrease in S-phase at 0.5 uM after 24 hrs by propidium iodide-staining based flow cytometric analysis; assay type: functional
Procedure, shortened: (§2)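 Cells were seeded at 5 × 10^5 cells/mL. At 24 h after plating they were treated with increasing concentrations for 24 h, washed in PBS, and fixed in ice-cold 70% ethanol for at least 24 h. They were stained with propidium iodide plus RNase A for 30 min at 37 °C and analysed by flow cytometry for phase distribution.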

T47D [3] = assay: Growth inhibition of human T47D cells after 72 hrs by CCK8 assay; assay type: functional, cell-based; procedure, shortened: as §1
T47D [4] = assay: Cell cycle arrest in human T47D cells assessed as accumulation at G0/G1 phase at 0.5 uM after 24 hrs by propidium iodide-staining based flow cytometric analysis; assay type: functional; procedure, shortened: as §2
NCI-H460 = assay: Growth inhibition of human H460 cells after 72 hrs by CCK8 assay; assay type: functional, cell-based; settings: NCI-H460, 72 h; procedure, shortened: as §1
OVCAR-5 = assay: Growth inhibition of human OVCAR5 cells after 72 hrs by CCK8 assay; assay type: functional, cell-based; settings: OVCAR-5, 72 h; procedure, shortened: as §1
MDA-MB-231 [5] = assay: Growth inhibition of human MDA-MB-231 cells after 72 hrs by CCK8 assay; assay type: functional, cell-based; settings: MDA-MB-231, 72 h; procedure, shortened: as §1
MDA-MB-231 [6] = assay: Cell cycle arrest in human MDA-MB-231 cells assessed as decrease in S-phase at 0.5 uM after 24 hrs by propidium iodide-staining based flow cytometric analysis; assay type: functional; procedure, shortened: as §2
T47D [7] = assay: Antitumor activity against human T47D cells xenografted in BALB/c nude mouse assessed as decrease in tumor growth at 60 mg/kg, po administered via gavage after 3 weeks relative to control; assay type: functional; settings: 504 h, read-out: TGI
SiHa [8] = assay: Cell cycle arrest in human SiHa cells assessed as accumulation at G0/G1 phase at 0.5 uM after 24 hrs by propidium iodide-staining based flow cytometric analysis; assay type: functional; procedure, shortened: as §2
MCF7 [9] = assay: Induction of autophagy in human MCF7 cells assessed as increase in LC3-2 level at 0.5 uM after 48 hrs by Western blot analysis; assay type: functional, cell-based
Procedure, shortened: (§3)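 Cells treated with test agents at several concentrations for 2 days (48 h). LC3B-II detected by Western blot on lysates, with β-actin as internal control. Membranes blocked in 5% skim milk, primary antibodies at 4 °C overnight, peroxidase-conjugated anti-mouse or anti-rabbit IgG secondary, ECL detection.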

T47D [10] = assay: Induction of autophagy in human T47D cells assessed as increase in LC3-2 level at 0.5 uM after 48 hrs by Western blot analysis; assay type: functional, cell-based; procedure, shortened: as §3
T47D [11] = assay: Antitumor activity against human T47D cells xenografted in BALB/c nude mouse assessed as tumor weight at 60 mg/kg, po administered via gavage after 3 weeks (reference value: 1.23 g); assay type: functional
MDA-MB-231 [12] = assay: Cell cycle arrest in human MDA-MB-231 cells assessed as accumulation at G0/G1 phase at 0.5 uM after 24 hrs by propidium iodide-staining based flow cytometric analysis; assay type: functional; procedure, shortened: as §2
MDA-MB-231 [13] = assay: Induction of autophagy in human MDA-MB-231 cells assessed as increase in LC3-2 level at 0.5 uM after 48 hrs by Western blot analysis; assay type: functional, cell-based; procedure, shortened: as §3
HeLa [14] = assay: Growth inhibition of human HeLa cells after 72 hrs by CCK8 assay; assay type: functional, cell-based; procedure, shortened: as §1
HeLa [15] = assay: Cell cycle arrest in human HeLa cells assessed as decrease in S-phase at 1 uM after 24 hrs by propidium iodide-staining based flow cytometric analysis; assay type: functional; procedure, shortened: as §2
SK-OV-3 = assay: Growth inhibition of human SKOV3 cells after 72 hrs by CCK8 assay; assay type: functional, cell-based; settings: SK-OV-3, 72 h; procedure, shortened: as §1
MCF7 [16] = assay: Cell cycle arrest in human MCF7 cells assessed as accumulation at G0/G1 phase at 0.5 uM after 24 hrs by propidium iodide-staining based flow cytometric analysis; assay type: functional; procedure, shortened: as §2
SiHa [17] = assay: Cell cycle arrest in human SiHa cells assessed as decrease in S-phase at 0.5 uM after 24 hrs by propidium iodide-staining based flow cytometric analysis; assay type: functional; procedure, shortened: as §2
T47D [18] = assay: Cell cycle arrest in human T47D cells assessed as decrease in S-phase at 0.5 uM after 24 hrs by propidium iodide-staining based flow cytometric analysis; assay type: functional; procedure, shortened: as §2
SiHa [19] = assay: Induction of autophagy in human SiHa cells assessed as increase in LC3-2 level at 1 uM after 48 hrs by Western blot analysis; assay type: functional, cell-based; procedure, shortened: as §3
T47D [20] = assay: Induction of autophagy in human T47D cells assessed as increase in LC3-2 puncta level at 0.5 uM after 48 hrs by immunofluorescence staining based microscopic analysis; assay type: functional, cell-based
Procedure, shortened: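 Cells seeded on glass coverslips in complete 1640 or DMEM and incubated with inhibitors at different concentrations for 48 h. Fixed in 4% paraformaldehyde, permeabilized with 0.15% Triton X-100, blocked in 4% BSA/PBS for 1 h at room temperature. Anti-LC3B (1:200) overnight, then FITC-conjugated secondary, DAPI nuclear stain. LC3B-II puncta viewed by fluorescence microscopy.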

HeLa [21] = assay: Induction of autophagy in human HeLa cells assessed as increase in LC3-2 level at 2 uM after 48 hrs by Western blot analysis; assay type: functional, cell-based
Procedure, shortened: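 Cells were treated for 48 h (2 days) with varying concentrations. Whole-cell lysates were immunoblotted for LC3B-II with β-actin as the internal control. Membranes were blocked in 5% skim milk, incubated with primary antibody overnight at 4 °C, then with peroxidase-conjugated secondary, and developed by ECL.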

HeLa [22] = assay: Cell cycle arrest in human HeLa cells assessed as accumulation at G0/G1 phase at 1 uM after 24 hrs by propidium iodide-staining based flow cytometric analysis; assay type: functional; procedure, shortened: as §2
SiHa [23] = assay: Growth inhibition of human SiHa cells after 72 hrs by CCK8 assay; assay type: functional, cell-based; procedure, shortened: as §1

CO[C@H]1C[C@@H]2CC[C@@H](C)[C@@](O)(O2)C(=O)C(=O)N2CCCC[C@H]2C(=O)O[C@H]([C@H](C)C[C@@H]2CC[C@@H](O)[C@H](OC)C2)CC(=O)[C@H](C)/C=C(\C)[C@@H](O)[C@@H](OC)C(=O)[C@H](C)C[C@H](C)/C=C/C=C/C=C/1C [SIROLIMUS]
IC50 (MCF7 [1]): 4.98 µM | Activity (MCF7 [2]): Active | IC50 (T47D [3]): 1580 nM | Activity (T47D [4]): Active | IC50 (NCI-H460): > 10 µM | IC50 (OVCAR-5): > 10 µM | IC50 (MDA-MB-231 [5]): > 10 µM | Activity (MDA-MB-231 [6]): Active | inhibition in vivo at 60 mg/kg (T47D [7]): 72.4% | Activity (SiHa [8]): Active | Activity (MCF7 [9]): Active | Activity (T47D [10]): Active | Activity (T47D [11]): 0.36 g | Activity (MDA-MB-231 [12]): Active | Activity (MDA-MB-231 [13]): Active | IC50 (HeLa [14]): > 10 µM | Activity (HeLa [15]): Active | IC50 (SK-OV-3): > 10 µM | Activity (MCF7 [16]): Active | Activity (SiHa [17]): Active | Activity (T47D [18]): Active | Activity (SiHa [19]): Active | Activity (T47D [20]): Dose-dependent effect | Activity (HeLa [21]): Active | Activity (HeLa [22]): Active | IC50 (SiHa [23]): 1760 nM
